# NPR1 activator – GC-A (human) enzyme activation. hit rate 0.14% among 370,000. P16066. HEK293 GC-A cells, cGMP TR-FRET, EC30 ANP; 0% at EC30 ANP, 100% saturating ANP. activation, % at 10 µM; in the data active = activation above about 40%
# Target sequence (P16066 whole entry, looked up): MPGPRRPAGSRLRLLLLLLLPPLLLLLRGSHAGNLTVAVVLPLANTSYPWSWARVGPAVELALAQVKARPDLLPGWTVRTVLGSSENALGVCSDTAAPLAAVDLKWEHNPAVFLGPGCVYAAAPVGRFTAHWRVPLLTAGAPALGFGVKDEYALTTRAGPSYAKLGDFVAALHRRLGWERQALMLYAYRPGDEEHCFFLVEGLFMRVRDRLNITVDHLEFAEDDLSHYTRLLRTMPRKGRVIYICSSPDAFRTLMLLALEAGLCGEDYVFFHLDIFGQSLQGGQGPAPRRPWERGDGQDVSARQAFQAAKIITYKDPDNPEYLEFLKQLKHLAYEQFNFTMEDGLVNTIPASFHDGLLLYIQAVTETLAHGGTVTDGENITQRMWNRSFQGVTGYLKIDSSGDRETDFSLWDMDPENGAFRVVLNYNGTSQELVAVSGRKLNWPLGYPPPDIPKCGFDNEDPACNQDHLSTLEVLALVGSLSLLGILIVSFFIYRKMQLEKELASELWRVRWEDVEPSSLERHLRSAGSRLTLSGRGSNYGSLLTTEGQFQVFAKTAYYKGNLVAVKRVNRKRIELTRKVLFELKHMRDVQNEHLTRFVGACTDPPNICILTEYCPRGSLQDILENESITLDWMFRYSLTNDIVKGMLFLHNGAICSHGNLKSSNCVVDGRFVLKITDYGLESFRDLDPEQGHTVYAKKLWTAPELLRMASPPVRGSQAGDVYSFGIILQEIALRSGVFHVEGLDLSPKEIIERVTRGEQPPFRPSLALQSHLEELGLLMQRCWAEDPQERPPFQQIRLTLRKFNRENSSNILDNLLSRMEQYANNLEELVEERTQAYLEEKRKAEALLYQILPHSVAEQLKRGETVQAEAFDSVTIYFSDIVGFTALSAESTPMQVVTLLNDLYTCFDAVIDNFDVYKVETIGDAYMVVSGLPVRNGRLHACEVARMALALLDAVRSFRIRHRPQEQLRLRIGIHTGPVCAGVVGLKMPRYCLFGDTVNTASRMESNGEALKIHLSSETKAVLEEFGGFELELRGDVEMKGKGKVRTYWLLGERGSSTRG
# FN deposition inh – fibronectin deposition inhibition. AH1F fibroblasts, Alexa488-fibronectin deposition fluorescence, overnight. inhibition, % at 12.6 µM. hit rate 0.086% among 350,000. AID 743247;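 active = mean inhibition across replicates of 30% or more, regardless of how many single replicates reach that level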;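 note: positive control wells lacked labelled fibronectin entirely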
#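 Measured by – fluorescence 485/525 nm · System – AH1F fibroblast monolayer, labelled fibronectin deposition · Amount – 10000 cells per well · Buffer or medium – serum-reduced DMEM (2% serum) · Doses – single dose, pinned · Also added – fluorescent fibronectin at 24 nM final · Schedule – 1 h cell attachment, overnight exposure to compound and label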
# CaV13 ICDI inh – Disruptors of the CACNA1D IQ motif to Ca2+-dependent inactivation inhibitor domain association, primary screening, Förster resonance energy transfer in intact living …; HEK cells, CFP/YFP FRET ICDI-IQ, plate reader, 10 min; percent FRET-ratio fall versus neutral wells; inhibition, % at 12.3 µM; hit rate 0.098% among 340,000; AID 743397;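 active = mean replicate inhibition of at least 30% and at least 1% of replicates passing that level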;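 note: 0% = median of the neutral control wells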
# NPR2 activator – GC-B (human) receptor activation | P20594 | HEK293-GC-B cells, CNP EC30, cGMP TR-FRET; 0% at EC30 CNP, 100% saturating CNP | activation, % at 10 µM | hit rate 0.11% among 370,000 | AID 1920062;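 active = activation at 10 µM reaching about 35% in either raw or pattern-adjusted values, limit read from the data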
# Casp6 inh – inhibitors of human caspase-6. P55212. purified caspase-6, Z-VEID-R110 cleavage fluorescence. inhibition, % at 12.5 µM. hit rate 0.53% among 350,000. AID 686996;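 active = mean inhibition across replicates at least about 35%, with every replicate also reaching that limit, limit read from the data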;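 note: 0% = median of neutral control wells and 100% = no fluorescence left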
# NSD2 inh – inhibitors of human histone methyltransferase NSD2; O96028; NSD2 peptide methylation, AlphaScreen, 120 min; inhibition, % at 12.5 µM; hit rate 0.54% among 310,000; AID 743445; in the data active = inhibition above about 50%
# AlphaScreen art – interferes with AlphaScreen signal, flagging NSD2 false positives. AC35, µM (top dose mostly 10 µM), for the others: top-dose activity change, negative = signal loss. hit rate 9.4% among 1,500. shares compounds with NSD2 inh. AlphaScreen artifact counterscreen, preloaded methylated H4 peptide. AID 1053174; call rule not given here
# Numbers without * were called inactive; · = no result shown. Shown are actives, neighbours in structure and some others; about 0.99% of the full set was active somewhere.
SMILES,NPR1 activator,FN deposition inh,CaV13 ICDI inh,NPR2 activator,Casp6 inh,NSD2 inh,AlphaScreen art
CC1=NOC(=O)/C1=C\c1ccc(-c2ccccc2Br)o1,23,-10,-2,3,15,69*,-12%
O=S(=O)(c1ccc2c(c1)nc1n2CCC1)N1CCOCC1,4,-1,-5,3,·,92*,-3%
Cc1ccc(NC(=O)CCC(=O)OCC(F)(F)C(F)F)cc1,5,·,-9,-2,·,121*,-4%
CC(=O)Nc1ccc(NC2=C/C(=N/S(=O)(=O)c3cccs3)c3ccccc3C2=O)cc1,0,·,-7,5,99*,83*,-10%
O=C1CC2(CCCCC2)CC(=O)N1CCc1ccccc1,-8,-9,-5,-3,2,75*,1%
O=C(c1ccc(S(=O)(=O)N2CCOCC2)cc1)N(c1cccc(Cl)c1)C1C=CS(=O)(=O)C1 (stereo unspecified),-12,4,-2,0,-2,83*,-6%
COc1cc(/C=C2\C(=O)ON=C2c2ccccc2)cc(Cl)c1O,15,-11,-30,-3,1,64*,-6%
O=C(COc1ccc(S(=O)(=O)N2CCCC2)cc1)Nc1ccc(F)cc1,-2,-7,-2,-3,3,68*,2%
C[C@H](CO)N1C[C@H](C)[C@H](CN(C)Cc2ccc(C(=O)Nc3ccccc3N)cc2)Oc2ccc(NS(=O)(=O)c3ccc(F)cc3)cc2C1=O,·,-10,·,·,-1,·,·
Cc1cccc(-n2c(Cn3nc(C)c([N+](=O)[O-])c3C)n[nH]c2=S)c1,5,·,·,2,·,125*,2%
CCN1CCCC1CNC(=O)c1ccc2c(c1)N(Cc1cccc(Cl)c1)C(=O)c1ccccc1S2(=O)=O (stereo unspecified),-5,5,-3,-4,-3,58*,-5%
Cc1cc2nn(-c3cccc4ccccc34)nc2cc1NC(=O)c1cccs1,0,·,-8,-7,-2,126*,-3%
CO[C@H]1CN(C)C(=O)c2cc(NC(=O)Nc3ccc(Cl)c(Cl)c3)ccc2OC[C@@H](C)NC[C@H]1C,·,-7,·,·,·,·,·
CC(C)n1c(NCc2nc3ccccc3n2C)nc2ccccc21,-2,-7,-5,-1,·,120*,5%
CCC1(c2ccc(F)cc2)NC(=O)N(CC(=O)N(CCC#N)c2ccccc2)C1=O (stereo unspecified),-2,-5,-4,-3,1,60*,-4%
CNS(=O)(=O)c1cc(NC(=O)CCCNC(=O)c2ccc(Cl)cc2)ccc1C,0,4,-3,-7,-3,67*,-6%
CC1CN(c2nc3c(c(=O)n(Cc4ccc(Cl)cc4)c(=O)n3C)n2C)CC(C)O1 (stereo unspecified),-2,15,-6,-3,0,116*,-1%
COC1=C(Br)C(=O)c2nc(C)ccc2C1=O,-11,-7,-6,2,95*,186*,-8%
O=C(N[C@@H]1CC[C@@H](CCn2cc(C3(O)CCCC3)nn2)O[C@H]1CO)C1CC1,·,·,·,·,4,·,·
O=C1CCCC2=C1C(c1ccc(O)c(O)c1)c1c(ccc3ncccc13)N2 (stereo unspecified),0,4,-4,-4,62*,77*,0%
CCCNC(=O)N[C@@H]1CC[C@@H](CC(=O)N2CCN(C)CC2)O[C@H]1CO,·,10,·,·,-5,·,·
CC(=O)c1ccc2c(c1)C1C=CCC1C(c1ccncc1)N2 (stereo unspecified),0,·,·,0,·,5,·
CN(c1ccc(C(=O)O)cc1)S(=O)(=O)c1ccccc1,0,·,·,8,·,52*,0%
Cc1cc2ccccn2c1C(=O)c1ccc([N+](=O)[O-])o1,-2,-5,2,-3,3,61*,-11%
CCC(=O)Nc1cccc(C2=NOC3(C2)C[C@@H](C(N)=O)N(C(=O)COc2ccc(Cl)cc2)C3)c1 (stereo partly specified),0,-2,-12,1,-5,·,·
SMILES,NPR1 activator,FN deposition inh,CaV13 ICDI inh,NPR2 activator,Casp6 inh,NSD2 inh,AlphaScreen art
Cc1ccc(S(=O)(=O)Nc2ccc3c(c2)C(=O)N([C@H](C)CO)C[C@@H](C)[C@@H](CN(C)C(=O)CCCN(C)C)OCCCC[C@@H](C)O3)cc1,·,-4,·,·,-3,·,·
O=C(C[C@@H]1CC[C@@H](NC(=O)Nc2ccccc2)[C@H](CO)O1)NCc1ccccn1,·,·,·,·,-2,·,·
CSCCC(NC(=O)C1CCCC1)c1nnc2ccccn12 (stereo unspecified),-2,6,-2,3,2,-6,·
CCOC(=O)c1c(NC(=O)C2CC2)sc2c1CC(C)(C)OC2,1,11,-9,-3,-3,-5,·
Oc1ccccc1CNc1cccc2cccnc12,-1,-5,-3,-2,-4,53*,-2%
NC(=O)c1ccc(-n2nnnc2SCC(=O)c2ccc(O)c(O)c2)cc1,-7,3,-2,3,17,89*,-5%
COCCNC(=O)CN(C(=O)CCC(=O)Nc1nccs1)c1ccc2c(c1)OCO2,3,-4,-7,1,-2,67*,-3%
Cc1cccc(O)c1C,1,·,·,-6,-1,·,·
Cc1ccc(NS(=O)(=O)c2cccc3nsnc23)cc1,0,0,-3,-3,2,2,·
CCN(CC)C1CCN(c2nc3nonc3nc2NCCOC)C1 (stereo unspecified),-7,·,-7,-2,-2,75*,-2%
COC(=O)c1ccc(Cn2cnc3c(sc4nc(N5CCOCC5)c5c(c43)CCCC5)c2=O)o1,41*,·,·,49*,·,75*,-8%
C[C@@H]1CN([C@@H](C)CO)C(=O)c2cc(NC(=O)Nc3ccc(C(F)(F)F)cc3)ccc2O[C@@H]1CN(C)Cc1ccc(C(=O)Nc2ccccc2N)cc1,·,·,·,·,0,·,·
COc1ccccc1CN(Cc1cc2cc3c(cc2[nH]c1=O)OCCO3)Cc1nnnn1Cc1ccco1,4,10,-20,-5,·,60*,-6%
O=[N+]([O-])c1ccc(-c2cccnc2)cc1,-4,-3,-7,1,-3,158*,0%
O=c1[nH]c2cc(Cl)cc([N+](=O)[O-])c2c2ccc(Cl)cc12,-4,-2,-5,0,-2,0,·
C[C@@H]1CN([C@@H](C)CO)C(=O)c2cc(NC(=O)Nc3ccc(C(F)(F)F)cc3)ccc2O[C@H]1CN(C)C,·,-9,·,·,-9,·,·
COc1cc(/C=N/n2c(C)nnc2C)cc(OC)c1OC,-1,·,-2,-6,·,83*,-2%
C[C@@H]1CN([C@H](C)CO)C(=O)Cc2cc(NC(=O)CCC(F)(F)F)ccc2O[C@H]1CN(C)C(=O)Nc1cccc2ccccc12,·,0,·,·,4,·,·
O=C1c2ccccc2C(=O)N1CCc1nc2ccccc2c(=O)n1-c1ccccn1,5,·,0,-3,·,0,·
O=[N+]([O-])c1cccc(NC(=S)N2CCOCC2)c1,3,5,-4,3,4,85*,-2%
COc1cc(/C=C/C(=O)OCC(=O)NC(=O)NC(C)(C)C)ccc1O,1,-2,-6,-2,0,0,·
CN(C)C(=O)C[C@H]1C[C@@H]2c3cc(NC(=O)Nc4ccc(C(F)(F)F)cc4)ccc3O[C@@H]2[C@@H](CO)O1,·,-5,·,·,-1,·,·

# Source: PubChem (several laboratories)
